Results gathered from unrelated publications.
Each line is one published result; the experiments were not run side by side.

`C[C@@H](CN1CCC(n2c(=O)[nH]c3cc(Cl)ccc32)CC1)NC(=O)c1ccc2ccccc2c1` has an AUC(0-t) of 11.9 ng·h/mL (male CD-1 mouse, plasma; intravenous, 1 mg/kg, single dose).
With `Cc1cc(-c2ccnc3[nH]cc(F)c23)cc(F)c1[C@@]1(O)[C@H](C)CN(C(=O)CN)C[C@@H]1C` the AUC(0-t) was 16900 ng·h/mL (male CD-1 mouse, plasma; oral, 3 mg/kg).
The AUC(0-t) of `OCc1nc2ccc(NCc3ccc(C(F)(F)F)cc3)cc2[nH]1` is reported as 2730 ng·h/mL (male BALB/c mouse, plasma; oral, 10 mg/kg).
With `Cc1ncsc1-c1ccc([C@H](CC(=O)N2CCN(c3ccc(C#Cc4ccc(C(=O)N5CCC(n6cc(-c7ccc8c(c7)CCN8C(=O)Cc7cccc(OC(F)(F)F)c7)c7c(N)ncnc76)CC5)cc4)cn3)CC2)NC(=O)[C@@H]2C[C@@H](O)CN2C(=O)[C@@H](NC(=O)C2(F)CC2)C(C)(C)C)cc1` the AUC(0-t) was 7260 ng·h/mL (male C57BL/6 mouse, plasma; intravenous, 1 mg/kg).
The AUC(0-t) of `NCc1ccc(-c2nn(Cc3ccncc3)c3ccccc23)o1` is reported as 1050 ng·h/mL (male CD-1 mouse, plasma; intravenous, 5 mg/kg).
With `Cc1ncsc1-c1ccc([C@H](C)NC(=O)[C@@H]2C[C@@H](O)CN2C(=O)[C@@H](NC(=O)CCCCCCCCCCC(=O)NCCCn2cc(-c3ccc4c(c3)CCN4C(=O)Cc3cccc(OC(F)(F)F)c3)c3c(N)ncnc32)C(C)(C)C)cc1` the AUC(0-t) was 835 ng·h/mL (mouse, plasma; intravenous, 1 mg/kg).
For `Cc1ccc(OCC(=O)N[C@@H](Cc2c[nH]c3ccccc23)C(=O)OC(C)C)cc1`, the AUC(0-t) was 2460 ng·h/mL (male Sprague-Dawley mouse, plasma; intravenous, 10 mg/kg).
With `COC1=CC(c2ccc[nH]2)=N/C1=C\c1[nH]c(Cc2ccc(OC(F)(F)F)cc2)cc1Cc1ccc(OC(F)(F)F)cc1` the AUC(0-t) was 494000 ng·h/mL (male CD-1 mouse, liver; oral, 40 mg/kg, single dose).
For `Oc1ccc([C@@H]2Oc3ccc(O)cc3[C@@H]3CCC[C@@H]32)cc1`, the AUC(0-t) was 1.17 µM·h (male C57BL/6 mouse, plasma; oral, 10 mg/kg).
For `CCCC[C@@H](NC(=O)[C@@H](Cc1cn(C(=O)OC)c2ccccc12)NC(=O)[C@H](CC(C)(C)C)NC(=O)N1[C@H](C)CCC[C@@H]1C)C(=O)O`, the AUC(0-t) was 225 ng·h/mL (male CD-1 mouse, plasma; intravenous, 3 mg/kg).
The AUC(0-t) of `OCc1ccc(-c2nn(Cc3ccccc3)c3ccccc23)o1` is reported as 1070 ng·h/mL (male CD-1 mouse, plasma; intravenous, 5 mg/kg).
For `Cc1ccc(N(c2ccc(NC(=O)CN(C)c3ccccc3N3CCCC3=O)cc2)C(C)C)cc1`, the AUC(0-t) was 2710 ng·h/mL (male CD-1 mouse, plasma; oral, 20 mg/kg).
`Cc1ncsc1-c1ccc([C@H](C)NC(=O)[C@@H]2C[C@@H](O)CN2C(=O)[C@@H](NC(=O)CCCCCCCCC(=O)N2CCC(n3cc(-c4ccc5c(c4)CCN5C(=O)Cc4cccc(OC(F)(F)F)c4)c4c(N)ncnc43)CC2)C(C)(C)C)cc1` has an AUC(0-t) of 1240 ng·h/mL (male C57BL/6 mouse, plasma; intravenous, 1 mg/kg).
The AUC(0-t) of `O=C1CCC(N2Cc3cc(C4CCN(Cc5ccccc5)CC4)ccc3C2=O)C(=O)N1` (stereo not shown) is reported as 594 ng·h/mL (male CD-1 mouse, plasma; oral, 3 mg/kg).
For `NCc1ccc(-c2nn(Cc3ccccc3)c3ccccc23)o1`, the AUC(0-t) was 9120 ng·h/mL (male CD-1 mouse, plasma; intraperitoneal, 30 mg/kg).
`COC1=CC(c2ccc[nH]2)=N/C1=C\c1cc(Cc2ccc(OC(F)(F)F)cc2)c(C)[nH]1.Cl` gave an AUC(0-t) of 8220 ng·h/mL (male CD-1 mouse, plasma; oral, 40 mg/kg, single dose).
`CN(C)C(=O)c1cc2cnc(Nc3ccc(-c4ccc5c(=O)cc(N6CCOCC6)oc5c4)cc3)nc2n1C1CCCC1.Cl` gave an AUC(0-t) of 7480 ng·h/mL (BALB/c mouse, plasma; oral, 20 mg/kg).
With `Cc1nc2ccc(OCc3ccc(C(F)(F)F)cc3)cc2[nH]1` the AUC(0-t) was 13200 ng·h/mL (male BALB/c mouse, plasma; oral, 10 mg/kg).
With `Cc1cc(-c2ccnc3[nH]cc(F)c23)cc(F)c1[C@@]1(O)[C@H](C)CN(C2CCS(=O)(=O)CC2)C[C@@H]1C` the AUC(0-t) was 3220 ng·h/mL (male CD-1 mouse, plasma; oral, 3 mg/kg).
